# Screening results from PubChem.
# bCat nuc transl: alters nuclear translocation of beta-catenin in HeLa cells; immunofluorescence imaging; nuclear translocation activity, % at 5 µM; 190,000 tested, 0.3% active; AID 1665;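 active = nuclear translocation activity above 50% at 5 µM, with a well cell count of 50 or more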;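 also: per-cell ratio of nuclear to cytoplasmic median beta-catenin stain intensity; plate controls were DMSO negative control for no effect and GSK-3 inhibitor IX positive control for full effect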
#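 Read-out: Nuclear/cytoplasmic beta-catenin signal ratio, % activation | Assay system: Human HeLa cell line | Times: 24 h compound exposure at 37°C, 5% CO2 | Signal: Fluorescence imaging of beta-catenin antibody stain plus DAPI | Dosing: 5 µM primary, 0.02–20 µM confirmation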
# NPY-Y2 PAM-ag: potentiators or agonists of human neuropeptide Y receptor Y2 | 220,000 tested, 0.45% active | AID 1359 | activation, % at 3.6 µM | cells expressing NPY-Y2, potentiator/agonist read-out; in the data active = activation above about 27%;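 also: cells stimulated with NPY near EC25 plus isoproterenol at EC100; 0% = vehicle plus submaximal agonist and 100% = vehicle plus saturating agonist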
# Target sequence (P49146 whole entry, looked up): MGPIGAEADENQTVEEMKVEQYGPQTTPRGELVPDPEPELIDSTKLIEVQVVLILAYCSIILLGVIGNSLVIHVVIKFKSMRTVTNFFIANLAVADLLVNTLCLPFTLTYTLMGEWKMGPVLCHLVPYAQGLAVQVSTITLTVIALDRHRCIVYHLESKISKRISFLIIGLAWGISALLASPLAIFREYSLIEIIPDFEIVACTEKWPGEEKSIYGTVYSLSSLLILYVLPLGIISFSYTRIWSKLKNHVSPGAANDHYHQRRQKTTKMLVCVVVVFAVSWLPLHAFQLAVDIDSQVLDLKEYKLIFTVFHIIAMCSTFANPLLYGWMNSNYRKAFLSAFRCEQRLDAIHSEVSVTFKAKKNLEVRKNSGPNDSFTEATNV
# NPY-Y1 PAM-ag: human NPY-Y1 potentiation or agonism, primary screen. NPY-Y1 expressing cells, potentiator/agonist activation. activation, % at 3.6 µM. 220,000 tested, 0.37% active; in the data active = activation above about 33%, passing the limit was not always enough;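 also: cells stimulated with NPY at EC10 then isoproterenol at EC100; 0% = low agonist plus stimulus and 100% = saturating agonist plus stimulus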
# NPY-Y2 antag: blocks the human neuropeptide Y Y2 receptor; inhibition, % at 2.7 µM; NPY-Y2 expressing cells, antagonist mode; P49146; 140,000 tested, 0.99% active; AID 793; in the data active = inhibition above about 17%;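 also: 0% = vehicle with agonist challenge and 100% = reference antagonist with challenge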
# MT stabilize HCS: microtubule stabilizers in HeLa cells. HeLa tubulin immunostaining HCS, 24 h; share of cells brighter than vehicle mean+2SD. % tubulin-high responders, % at 10 µM. 200,000 tested, 0.83% active. AID 2205;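 active = plate Z-score above 3 for both tubulin-high and condensed-nucleus cell shares, with cell loss under 80%, at 10 µM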;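 also: anti alpha tubulin signal scored within the nucleus-defined area of each cell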
# NPY Y1 blocker: antagonists of human neuropeptide Y receptor Y1. inhibition, % at 3.6 µM. 200,000 tested, 1% active. HEK293-CNG Y1 cells, membrane potential fluorescence; NPY at EC95, then isoproterenol. P25929;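 active = inhibition above the campaign mean inhibition of all tested compounds plus 3 SD, cut at about 20% in these data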;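 also: 0% = DMSO wells given NPY plus isoproterenol and 100% = isoproterenol alone without NPY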
#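 Benchmarks – high control isoproterenol alone, low control NPY with isoproterenol · Material – HEK293 Y1/CNG channel cell line · Times – dye 3 h, compound 60 min room temperature, stimulation 45 min · Probe or stimulus – NPY (25 nM), isoproterenol (1 µM), Ro 20-1724 (25 µM) · Evaluation – % inhibition of NPY effect · Signal – fluorescence, membrane potential probe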
# NPY-Y1 antag ct: counter-screen for NPY-Y2 antagonists: human NPY-Y1 antagonism; inhibition, % at 3.6 µM; 710 tested, 19% active; cell-based NPY-Y1 antagonism counterscreen; shares compounds with NPY-Y2 antag; in the data active = inhibition above about 20%;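 also: cells challenged with NPY then isoproterenol with cAMP sensed through a CNG channel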
# NPY2 antag conf: human NPY-Y2 antagonism, confirmation; HEK293 NPY-Y2 CNG channel, membrane potential fluorescence; inhibition, % at 2.8 µM; shares compounds with NPY-Y2 antag; AID 1257; 710 tested, 32% active;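 active = mean inhibition of triplicate wells above the hit cutoff set in the primary screen, cut at about 17% in these data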;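 also: 0% = DMSO with NPY challenge and 100% = BIIE0246 high control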
# An asterisk follows results filed as active; · = no result given. Only some compounds are listed: those with a hit (about 2.6% of all), similar ones and a draw of the others.
SMILES,bCat nuc transl,NPY-Y2 PAM-ag,NPY-Y1 PAM-ag,NPY-Y2 antag,MT stabilize HCS,NPY Y1 blocker,NPY-Y1 antag ct,NPY2 antag conf
N#Cc1c(NC(=O)c2ccccc2)sc2c1CCC2,·,-16,-7,6,33*,-6,·,·
CC(=O)c1c(C)oc(C)c1CSCc1ccc(C(=O)O)o1,-1,-7,-18,-1,4,0,·,·
CNC(=S)Nc1cc(C)ccc1OC(F)F,-2,-10,9,·,4,-1,·,·
CC1CCN(CCCNC(=O)c2ccc(CSCc3cccc(Cl)c3)o2)CC1,·,-7,-24,17*,2,12,9,12
Cc1cc(C)n(Cc2cc(C(=O)O)c3ccccc3n2)n1,-1,-6,5,·,1,1,·,·
CCCOc1ccc(Oc2nc(-c3ccncc3)nc3ccccc23)cc1,-2,-4,-34,·,·,·,·,·
COc1nc(N)c(S(=O)(=O)c2ccccc2)cc1C#N,1,3,4,1,2,5,·,·
CC1CCCCC1NC(=O)c1ccc(S(=O)(=O)NCc2ccco2)cc1 (centres undefined),-3,3,-17,17*,3,9,9,9
O=C(Nc1ccc(F)cc1F)c1ccc(COc2c(F)c(F)cc(F)c2F)o1,6,-27,-40,18*,3,11,10,9
O=C(NC(c1ccccc1)c1ccccc1)C1(c2cccs2)CCOCC1,-2,-3,5,18*,3,15,6,5
CCC(C)(C)NC(=O)C(c1ccccn1)N(C(=O)c1csnn1)c1ccc(C)cc1 (centres undefined),-1,7,1,·,1,5,·,·
Cc1cccc(/C(N)=N/OC(=O)COc2ccccc2Cl)c1,0,6,-28,19*,2,5,8,15
CC(C)(C)c1cc(C(F)(F)F)n2ncc(-c3ccccc3)c2n1,4,3,-12,·,7,9,·,·
O=C(O)CCCCCN1C(=O)C2CCCCC2C1=O (centres undefined),-1,14,-5,3,2,5,·,·
C/C(=N\OC(=O)c1ccc(OC(C)C)cc1)c1ccc(C)c(C)c1,·,1,-42,22*,2,13,15,30*
CC(C)OC(=O)c1ccc(NC(=O)Cn2c(-c3nonc3N)nc3ccccc32)cc1,-5,-15,-44,18*,3,20,11,12
O=C(COC(=O)/C=C/c1ccc(F)cc1)Nc1ccccc1-c1ccccc1,0,-3,-19,18*,2,3,12,14
CC/C(=N\Nc1ccc([N+](=O)[O-])cc1)c1ccccc1,1,4,21,·,3,-5,·,·
CCOC(=O)c1c(NC(=O)CSc2nnc(C)s2)sc2c1CCC(C)C2 (centres undefined),-1,8,-19,23*,1,5,25*,14
CCOC(=O)c1c(NC(=O)CN2CCCc3ccccc32)sc(C(C)=O)c1C,0,15,-8,1,2,2,·,·
O=C(N/N=C/c1ccsc1)c1cc(-c2cccs2)nc2ccccc12,1,-22,4,4,10*,6,·,·
CCC1Oc2ccc(C)cc2N(CC(=O)NCCCN2CCCCC2CC)C1=O (centres undefined),·,4,-21,2,2,-4,·,·
CCCCOP(=O)(OCCCC)C(Nc1ccccc1)c1ccc2c(c1)OCO2 (centres undefined),0,-1,-5,19*,1,16,13,8
Fc1ccc(C(c2nnnn2Cc2cccs2)N2CCN(c3ccccc3)CC2)cc1 (centres undefined),·,-4,-60,19*,6,9,14,5
